37 compounds from PubChem BioAssay AID624011 (Broad Institute, 2012) can be followed below.

Calls of active or inactive are those of the source.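 The calls were made as follows: active = fitted curve reaching 35% inhibition at both 405 and 600 nm absorbance, in duplicate, within twice the top valid dose; inactive = the rest, including signal rising instead of falling.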

One test deals with P. aeruginosa + EDDHA, pyoverdine absorbance 405 nm, 24-30 h. Kind of test: P. aeruginosa growth delay under iron chelation, dose response, absorbance 405 nm, dry powder, set 2 (AID 624011).
Conditions: not given
In short, it runs like this: (§1)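 Assay system – Pseudomonas aeruginosa strain ATCC 15692, whole bacterial cells · Amount – bacterial inoculum at final OD600 of 0.0000005 · Also added – EDDHA, 2 µM final · Schedule – bacterial growth with compound 24-30 h at 37 °C, humidified · Technique – absorbance 405 nm (pyoverdine)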
As for `N#CC(c1ccc(Cl)cc1)c1ncccc1Cl` (configuration not stated), the AC35 is 33.6 µM.

As to `N#CC(c1ccc(Cl)cc1)c1cccc(Cl)n1` (configuration not stated), the AC35 was 18 µM.

As for `N#CC(c1ccc(Cl)cc1)c1cccc(C(F)(F)F)n1` (configuration not stated), the AC35 is 7.35 µM.

With `N#CC(c1ccc(F)cc1)c1cccc(C(F)(F)F)n1` (configuration not stated), the AC35 was 17.6 µM.

As to `N#CC(c1cccc(Cl)n1)c1ccc(Cl)cc1F` (configuration not stated), the AC35 was 19.6 µM.

On to `N#CC(c1cccc(C(F)(F)F)n1)c1ccc(Cl)cc1F` (configuration not stated), for which the AC35 was 26.2 µM.

With `COc1cccc(C(C#N)c2ccc(F)cc2)n1` (configuration not stated), the AC35 is > 50 µM (inactive).

Tested on in a further test: not listed separately
Described as above. As to conditions: P. aeruginosa + EDDHA, pyoverdine absorbance 405 nm, 24-30 h; at 50 µM (top of the series). The procedure, abridged:
as §1
As to `N#Cc1ccc(C(C#N)c2ccc(Cl)cc2Cl)nc1` (configuration not stated), the activity change, negative = inhibition was 3.9% (inactive).

As to `N#CC(c1ccc(C(F)(F)F)cc1)c1ccc(C(F)(F)F)c(Cl)n1` (configuration not stated), the activity change, negative = inhibition is 0.565% (inactive).

As for `N#CC(c1ccc(Cl)cc1)c1ccc(C(F)(F)F)cn1` (configuration not stated), the activity change, negative = inhibition is 5.88% (inactive).

`N#Cc1cccc(C(C#N)c2ccc(Cl)cc2Cl)n1` (configuration not stated): the activity change, negative = inhibition is -7.16% (inactive).

`N#CC(c1ccc(Cl)cc1)c1ccc(C(F)(F)F)c(Cl)n1` (configuration not stated): the activity change, negative = inhibition is 1.79% (inactive).

As for `CCCCC(C#N)c1ccc(Cl)cc1F` (configuration not stated), the activity change, negative = inhibition is -9.53% (inactive).

Regarding `N#CC(c1cccc(Cl)n1)c1ccc(Cl)cc1Cl` (configuration not stated), the activity change, negative = inhibition was -12.6% (inactive).

Turning to `N#CC(c1ccc(C(F)(F)F)cc1)c1cccc(C(F)(F)F)n1` (configuration not stated), the activity change, negative = inhibition was 0.339% (inactive).

Take `CCCCC(C#N)c1ccc(F)cc1` (configuration not stated): the activity change, negative = inhibition is -8.06% (inactive).

As to `N#CC(c1ccc(C(F)(F)F)c(Cl)n1)c1ccc(Cl)cc1Cl` (configuration not stated), the activity change, negative = inhibition is 5.25% (inactive).

As to `CC(C#N)(c1ccc(Cl)cc1)c1ccc(C(F)(F)F)cn1` (configuration not stated), the activity change, negative = inhibition was -3.64% (inactive).

Turning to `N#CC(c1ccc(C(F)(F)F)cc1)c1cccc(Cl)n1` (configuration not stated), the activity change, negative = inhibition is -7.8% (inactive).

For `N#Cc1cccc(C(C#N)c2ccccc2OC(F)(F)F)n1` (configuration not stated), the activity change, negative = inhibition is 4.18% (inactive).

Take `N#Cc1cccc(C(C#N)c2ccc(Cl)cc2)n1` (configuration not stated): the activity change, negative = inhibition is -11.7% (inactive).

For `N#Cc1ccc(C(C#N)c2ccc(Cl)cc2)nc1` (configuration not stated), the activity change, negative = inhibition was -6.67% (inactive).

For `CCCC(C#N)c1ccc(Cl)cc1` (configuration not stated), the activity change, negative = inhibition is 1.22% (inactive).

On to `N#CC(c1cccc(Cl)n1)c1ccccc1OC(F)(F)F` (configuration not stated), for which the activity change, negative = inhibition was -13.5% (inactive).

On to `CCCCC(C#N)c1ccc(Cl)cc1Cl` (configuration not stated), for which the activity change, negative = inhibition is 4.33% (inactive).

Consider `N#CC(c1ccc(C(F)(F)F)c(Cl)n1)c1ccc(Cl)cc1F` (configuration not stated), for which the activity change, negative = inhibition was -8.56% (inactive).

Take `N#CC(c1cccc(C(F)(F)F)n1)c1ccccc1OC(F)(F)F` (configuration not stated): the activity change, negative = inhibition is -5.85% (inactive).

As for `Cc1ccc(C(C#N)c2ccc(Cl)cc2)nc1` (configuration not stated), the activity change, negative = inhibition was -6.12% (inactive).

`N#CC(c1ccc(Cl)cc1Cl)c1ncccc1Cl` (configuration not stated): the activity change, negative = inhibition was 5.69% (inactive).

As for `N#CC(c1ccc(C(F)(F)F)c(Cl)n1)c1ccccc1OC(F)(F)F` (configuration not stated), the activity change, negative = inhibition was 2.22% (inactive).

Take `CCCCC(C#N)c1ccc(C(F)(F)F)cc1` (configuration not stated): the activity change, negative = inhibition is -7.42% (inactive).

As for `N#CC(CC1CC1)c1ccc(Cl)cc1` (configuration not stated), the activity change, negative = inhibition is -6.92% (inactive).

As to `Cc1ccc(C(C#N)c2ccccc2OC(F)(F)F)nc1C#N` (configuration not stated), the activity change, negative = inhibition is 1.92% (inactive).

As to `Cc1ccc(C(C#N)c2ccc(Cl)cc2)nc1C#N` (configuration not stated), the activity change, negative = inhibition was -8.79% (inactive).

For `CC(C)CC(C#N)c1ccc(Cl)cc1` (configuration not stated), the activity change, negative = inhibition was 1.37% (inactive).

Regarding `CCCCC(C#N)c1ccc(Cl)cc1` (configuration not stated), the activity change, negative = inhibition is -0.942% (inactive).

Consider `CCCCC(C#N)c1ccccc1OC(F)(F)F` (configuration not stated), for which the activity change, negative = inhibition was 1.13% (inactive).
